Assay results reported in ChEMBL document CHEMBL1140925, “Nuclear factor-kappaB mediated inhibition of cytokine production by imidazoline scaffolds” (J Med Chem, 2009).

Tests used:
[1] = Cytotoxicity against human whole blood lymphocytes assessed as survival cell count in millions at 3 uM by trypan blue staining based hemocytometer
[2] = test system: HeLa; assay: Cell cycle arrest in TNF-alpha-stimulated human HeLa cells transfected with NFkappaB-Luc assessed as accumulation at G2/G1 phase at 5 uM after 8 hrs by propidium iodide-based flow cytometry; format: functional
How it was run: (§1)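 HeLa NF-κB-luc cells (stable, hygromycin-selected) were treated with vehicle (1% DMSO) or compound at 40–0.2 µM final for 8 h at 37 °C, 5% CO2. Adherent cells were trypsinized, resuspended in PBS/50% FBS, fixed overnight in 70% ice-cold ethanol and washed with cold PBS/10% FBS, then analysed for cell cycle by flow cytometry.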

[3] = test system: HeLa; assay: Cell cycle arrest in TNF-alpha-stimulated human HeLa cells transfected with NFkappaB-Luc assessed as accumulation at diploid G2 phase at 5 uM after 8 hrs by propidium iodide-based flow cytometry; format: functional; how it was run: as §1
[4] = test system: HeLa; assay: Cell cycle arrest in TNF-alpha-stimulated human HeLa cells transfected with NFkappaB-Luc assessed as accumulation at G2/G1 phase at 1 uM after 8 hrs by propidium iodide-based flow cytometry; format: functional
[5] = test system: HeLa; assay: Cell cycle arrest in TNF-alpha-stimulated human HeLa cells transfected with NFkappaB-Luc assessed as accumulation at diploid G1 phase at 5 uM after 8 hrs by propidium iodide-based flow cytometry; format: functional; how it was run: as §1
[6] = test system: HeLa; assay: Cell cycle arrest in TNF-alpha-stimulated human HeLa cells transfected with NFkappaB-Luc assessed as accumulation at diploid stage at 0.5 uM after 8 hrs by propidium iodide-based flow cytometry; format: functional; how it was run: as §1
[7] = test system: HeLa; assay: Cell cycle arrest in TNF-alpha-stimulated human HeLa cells transfected with NFkappaB-Luc assessed as accumulation at diploid G1 phase at 20 uM after 8 hrs by propidium iodide-based flow cytometry; format: functional; how it was run: as §1
[8] = test system: HeLa; assay: Cell cycle arrest in TNF-alpha-stimulated human HeLa cells transfected with NFkappaB-Luc assessed as accumulation at diploid G1 phase at 0.05 uM after 8 hrs by propidium iodide-based flow cytometry; format: functional
[9] = test system: HeLa; assay: Cell cycle arrest in TNF-alpha-stimulated human HeLa cells transfected with NFkappaB-Luc assessed as accumulation at G2/G1 phase at 0.5 uM after 8 hrs by propidium iodide-based flow cytometry; format: functional; how it was run: as §1
[10] = test system: HeLa; assay: Cell cycle arrest in TNF-alpha-stimulated human HeLa cells transfected with NFkappaB-Luc assessed as accumulation at diploid G2 phase at 1 uM after 8 hrs by propidium iodide-based flow cytometry; format: functional
[11] = test system: HeLa; assay: Effect on cell cycle arrest in TNF-alpha-stimulated human HeLa cells assessed as cell aggregate level at 20 uM after 8 hrs by propidium iodide-based flow cytometry; format: functional
[12] = test system: HeLa; assay: Cell cycle arrest in human HeLa cells transfected with NFkappaB-Luc assessed as accumulation at diploid G1 phase at 20 uM after 8 hrs by propidium iodide-based flow cytometry; format: functional; how it was run: as §1
[13] = test system: HeLa; assay: Cell cycle arrest in TNF-alpha-stimulated human HeLa cells transfected with NFkappaB-Luc assessed as accumulation at diploid G1 phase at 0.1 uM after 8 hrs by propidium iodide-based flow cytometry; format: functional
[14] = test system: HeLa; assay: Cell cycle arrest in TNF-alpha-stimulated human HeLa cells transfected with NFkappaB-Luc assessed as accumulation at diploid stage at 20 uM after 8 hrs by propidium iodide-based flow cytometry; format: functional; how it was run: as §1
[15] = test system: HeLa; assay: Cell cycle arrest in TNF-alpha-stimulated human HeLa cells transfected with NFkappaB-Luc assessed as accumulation at diploid stage at 10 uM after 8 hrs by propidium iodide-based flow cytometry; format: functional; how it was run: as §1
[16] = test system: HeLa; assay: Cell cycle arrest in TNF-alpha-stimulated human HeLa cells transfected with NFkappaB-Luc assessed as accumulation at diploid G1 phase at 1 uM after 8 hrs by propidium iodide-based flow cytometry; format: functional
[17] = test system: HeLa; assay: Effect on cell cycle arrest in TNF-alpha-stimulated human HeLa cells assessed as cell aggregate level at 0.1 uM after 8 hrs by propidium iodide-based flow cytometry; format: functional
[18] = test system: HeLa; assay: Cell cycle arrest in TNF-alpha-stimulated human HeLa cells transfected with NFkappaB-Luc assessed as accumulation at S phase at 0.1 uM after 8 hrs by propidium iodide-based flow cytometry; format: functional
[19] = Cytotoxicity against human whole blood IL-1-beta-stimulated lymphocytes assessed as survival cell count in millions at 20 uM by trypan blue staining based hemocytometer
[20] = test system: HeLa; assay: Cell cycle arrest in human HeLa cells transfected with NFkappaB-Luc assessed as accumulation at S phase at 20 uM after 8 hrs by propidium iodide-based flow cytometry; format: functional; how it was run: as §1
[21] = test system: HeLa; assay: Cell cycle arrest in human HeLa cells transfected with NFkappaB-Luc assessed as accumulation at diploid G2 phase at 20 uM after 8 hrs by propidium iodide-based flow cytometry; format: functional; how it was run: as §1
[22] = test system: HeLa; assay: Effect on cell cycle arrest in human HeLa cells assessed as cell aggregate level at 20 uM after 8 hrs by propidium iodide-based flow cytometry; format: functional
How it was run: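 Cells were exposed to vehicle (1% DMSO) or compound for 8 h at 37 °C, 5% CO₂. They were then trypsinized, resuspended in PBS with 50% FBS, fixed overnight in ice-cold 70% ethanol, and washed twice with ice-cold PBS containing 10% FBS before flow cytometric cell-cycle analysis.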

[23] = test system: HeLa; assay: Cell cycle arrest in TNF-alpha-stimulated human HeLa cells transfected with NFkappaB-Luc assessed as accumulation at diploid stage at 0.05 uM after 8 hrs by propidium iodide-based flow cytometry; format: functional
[24] = Cytotoxicity against human whole blood IL-1-beta-stimulated lymphocytes assessed as survival cell count in millions at 3 uM by trypan blue staining based hemocytometer
[25] = test system: HeLa; assay: Cell cycle arrest in TNF-alpha-stimulated human HeLa cells transfected with NFkappaB-Luc assessed as accumulation at G2/G1 phase at 10 uM after 8 hrs by propidium iodide-based flow cytometry; format: functional; how it was run: as §1
[26] = test system: HeLa; assay: Cell cycle arrest in TNF-alpha-stimulated human HeLa cells transfected with NFkappaB-Luc assessed as accumulation at diploid G2 phase at 0.5 uM after 8 hrs by propidium iodide-based flow cytometry; format: functional; how it was run: as §1
[27] = test system: HeLa; assay: Effect on cell cycle arrest in TNF-alpha-stimulated human HeLa cells assessed as cell aggregate level at 0.5 uM after 8 hrs by propidium iodide-based flow cytometry; format: functional
[28] = test system: HeLa; assay: Cell cycle arrest in TNF-alpha-stimulated human HeLa cells transfected with NFkappaB-Luc assessed as accumulation at S phase at 10 uM after 8 hrs by propidium iodide-based flow cytometry; format: functional; how it was run: as §1
[29] = test system: HeLa; assay: Effect on cell cycle arrest in TNF-alpha-stimulated human HeLa cells assessed as cell debris level at 20 uM after 8 hrs by propidium iodide-based flow cytometry; format: functional
[30] = test system: HeLa; assay: Cell cycle arrest in TNF-alpha-stimulated human HeLa cells transfected with NFkappaB-Luc assessed as accumulation at G2/G1 phase at 0.1 uM after 8 hrs by propidium iodide-based flow cytometry; format: functional
[31] = test system: HeLa; assay: Effect on cell cycle arrest in TNF-alpha-stimulated human HeLa cells assessed as cell debris level at 10 uM after 8 hrs by propidium iodide-based flow cytometry; format: functional

CCOC(=O)[C@]1(c2ccccc2)N=C(c2ccccc2)N(Cc2ccccc2)[C@@H]1c1ccccc1 (racemic)
Activity [1]: 1.7 mL⁻¹ | Ratio [2]: 1.91 | Activity [3]: 13.84% | Ratio [4]: 1.91 | Activity [5]: 66.37% | Activity [6]: 100% | Activity [7]: 65.96% | Activity [8]: 64.3% | Ratio [9]: 1.91 | Activity [10]: 13.88% | Activity [11]: 0% | Activity [12]: 65.19% | Activity [13]: 64.5% | Activity [14]: 100% | Activity [15]: 100% | Activity [16]: 63.22% | Activity [17]: 0% | Activity [18]: 21.47% | Activity [19]: 1.46 mL⁻¹ | Activity [20]: 21.48% | Activity [21]: 13.33% | Activity [22]: 0% | Activity [23]: 100% | Activity [24]: 1.28 mL⁻¹ | Ratio [25]: 1.91 | Activity [26]: 13.4% | Activity [27]: 0% | Activity [28]: 16.8% | Activity [29]: 14.57% | Ratio [30]: 1.92 | Activity [31]: 15.28%
